From ChEMBL document CHEMBL1143599, “Design, synthesis, and antiviral activity of adenosine 5'-phosphonate analogues as chain terminators against hepatitis C virus” (J Med Chem, 2005)

Assays:
Format in all cases: functional
[1] = molecular target: RNA-directed RNA polymerase (Hepacivirus hominis) (UniProt O39930); experiment: Ratio of steady state kinetic constant and incorporation efficiency for Hepatitis C Virus NS5BRdRp
Outline: (§1)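 HCV NS5B, C-terminal His-tag with 21-residue truncation, 1 µM. Template 5′-AAAAAAAUGC-3′ and [5′-33P]GpC primer each at 20 µM. Buffer 50 mM HEPES pH 7.3, 10 mM DTT, 5 mM MgCl2; 15 min at 30 °C. Substrate varied from Km/2 to 10Km; EDTA quench, denaturing urea-PAGE. Initial velocities fitted to Michaelis-Menten for Km and Vmax; efficiency taken as Vmax/Km.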

[2] = tested on: Nc1ncnc2c1ncn2[C@@H]1O[C@H](COP(=O)(O)OP(=O)(O)OP(=O)(O)O)[C@@H](O)[C@H]1O; experiment: Incorporation efficiency for Hepatitis C Virus NS5BRdRp; details: Hepacivirus hominis; outline: as §1
[3] = tested on: Nc1ncnc2c1ncn2[C@@H]1O[C@H](COP(=O)(O)OP(=O)(O)OP(=O)(O)O)[C@@H](O)[C@H]1O; experiment: Steady-state kinetic constant for Hepatitis C Virus NS5BRdRp; details: Hepacivirus hominis; outline: as §1

`Nc1ncnc2c1ncn2[C@@H]1O[C@H](CCP(=O)(O)OP(=O)(O)OP(=O)(O)O)[C@@H](O)[C@H]1O` gave a Ratio [1] of 0.00019.
`Nc1ncnc2c1ncn2[C@@H]1O[C@H](COP(=O)(O)OP(=O)(O)OP(=O)(O)O)[C@@H](O)[C@H]1O` showed a Ratio [1] of 0.0017.
Compound `Nc1ncnc2c1ncn2[C@@H]1O[C@H](OCP(=O)(O)OP(=O)(O)OP(=O)(O)O)[C@@H](O)[C@H]1O` has a Ratio [1] of 1.2e-05.
With “RNA-directed RNA polymerase (Hepacivirus hominis), O39930” the Vmax [2] was 0.23 µM/min and the Km [3] was 133 µM.
